Ki, IC50 and inhibition data for 24 molecules are collected here from ChEMBL document CHEMBL3596098, “Insights into the interaction of negative allosteric modulators with the metabotropic glutamate receptor 5: discovery and computational modeling of a new series of ligands with nanomolar affinity” (Bioorg Med Chem, 2015).

Experiment [1] deals with T1, Metabotropic glutamate receptor 5 (Homo sapiens, UniProt P41594). Description: Displacement of [3H]MPEP from human cloned mGluR5 receptor expressed in CHO-T-Rex cells after 60 mins by liquid scintillation spectrometry. It counts as cell-based. On the technique in general: Loss of bound radioactivity is the signal in a displacement assay; it reports binding, not function.
Target sequence in this assay (P41594 whole entry): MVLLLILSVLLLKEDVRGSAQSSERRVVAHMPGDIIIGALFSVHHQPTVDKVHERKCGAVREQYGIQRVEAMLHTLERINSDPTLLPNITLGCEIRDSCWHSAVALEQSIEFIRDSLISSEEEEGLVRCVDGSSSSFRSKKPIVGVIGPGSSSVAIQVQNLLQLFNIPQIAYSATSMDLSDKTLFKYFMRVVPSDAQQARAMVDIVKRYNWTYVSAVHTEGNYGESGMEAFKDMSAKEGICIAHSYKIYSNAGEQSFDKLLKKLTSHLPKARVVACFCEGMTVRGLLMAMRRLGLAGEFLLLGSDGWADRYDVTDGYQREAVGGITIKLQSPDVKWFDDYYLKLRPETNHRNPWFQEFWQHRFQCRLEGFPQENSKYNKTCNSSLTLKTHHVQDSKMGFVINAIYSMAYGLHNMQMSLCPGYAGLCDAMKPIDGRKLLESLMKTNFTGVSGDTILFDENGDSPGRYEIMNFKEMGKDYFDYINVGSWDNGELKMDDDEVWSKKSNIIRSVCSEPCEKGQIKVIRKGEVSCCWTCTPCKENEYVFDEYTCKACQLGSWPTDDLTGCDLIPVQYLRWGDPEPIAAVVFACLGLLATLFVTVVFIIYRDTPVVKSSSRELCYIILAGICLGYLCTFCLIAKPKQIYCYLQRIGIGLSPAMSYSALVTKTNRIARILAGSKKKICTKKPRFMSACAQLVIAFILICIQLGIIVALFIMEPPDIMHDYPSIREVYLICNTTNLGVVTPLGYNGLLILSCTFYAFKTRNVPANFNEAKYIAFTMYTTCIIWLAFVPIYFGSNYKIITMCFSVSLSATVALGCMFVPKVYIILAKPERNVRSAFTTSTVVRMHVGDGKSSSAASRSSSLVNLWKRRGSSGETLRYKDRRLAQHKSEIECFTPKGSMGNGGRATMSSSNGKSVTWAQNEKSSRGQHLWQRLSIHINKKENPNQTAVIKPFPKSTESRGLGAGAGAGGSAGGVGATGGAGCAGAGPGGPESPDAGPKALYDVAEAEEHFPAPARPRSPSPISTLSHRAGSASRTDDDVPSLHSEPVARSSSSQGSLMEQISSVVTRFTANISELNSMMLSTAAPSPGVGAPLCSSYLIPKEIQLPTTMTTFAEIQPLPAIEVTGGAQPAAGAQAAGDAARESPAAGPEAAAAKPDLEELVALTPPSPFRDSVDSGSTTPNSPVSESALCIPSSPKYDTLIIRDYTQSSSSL

Experiment [2] has as its target T2, Metabotropic glutamate receptor 1 (Rattus norvegicus, UniProt P23385). Description: Negative allosteric modulatory activity at rat cloned mGluR1 receptor expressed in CHO-T-Rex cells assessed as inhibiton of quisqualate-induced calcium mobilization treated 10 mins prior to agonist application by fluorescence analysis. It counts as functional, cell-based. In a few lines: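 CHO T-REx cells expressing rat mGlu1, induced 18 h with 10 ng/mL tetracycline and seeded at 80,000 cells/well. Loaded with 2 µM Fluo-4/AM (1 h, 37 °C, HBSS/HEPES/probenecid), then washed. Compound (0.5% DMSO final) given 10 min before quisqualate at its daily EC80. Peak minus basal fluorescence recorded over 60 s. Three independent experiments.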
A general note: Calcium assays in cells follow changes in intracellular calcium, usually with a dye or a luminescent sensor.

The target of experiment [3] is T2, Metabotropic glutamate receptor 1. Description: Displacement of [3H]R214127 from rat cloned mGluR1 receptor expressed in CHO-T-Rex cells after 30 mins by liquid scintillation spectrometry. It counts as cell-based. Summed up: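 CHO T-REx cells stably expressing rat mGlu1, derepressed by 1 µg/mL tetracycline for 18 h. Nonspecific binding with 1 µM R214127. Filtration, scintillation counting. Ki by Cheng-Prusoff.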

The target in experiment [4] is T1, Metabotropic glutamate receptor 5. Description: Negative allosteric modulatory activity at human cloned mGluR5 receptor expressed in CHO-T-Rex cells assessed as inhibiton of quisqualate-induced calcium mobilization treated 10 mins prior to agonist application by fluorescence analysis. It counts as functional, cell-based. In a few lines:
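CHO T-REx cells expressing human mGlu5, induced 18 h with 3 ng/mL tetracycline and seeded at 80,000 cells/well. Loaded 1 h at 37 °C with 2 µM Fluo-4/AM in HBSS with 20 mM HEPES and 2.5 mM probenecid, then washed. Compound (0.5% DMSO final) added 10 min before quisqualate at its daily EC80. Peak minus basal fluorescence read every 1.5 s for 60 s.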
Target sequence in this assay (P41594 whole entry): as above

Experiment [5] addresses Metabotropic glutamate receptor 5 (Rattus norvegicus, UniProt P31424). Description: Displacement of [3H]MPEP from mGluR5 receptor in Sprague-Dawley rat forebrain membrane after 60 mins by liquid scintillation spectrometry.
Experiment [6] deals with T1, Metabotropic glutamate receptor 5. The experiment is described as follows: Non-competitive antagonist activity at human cloned mGluR5 receptor expressed in CHO-T-Rex cells assessed as inhibiton of quisqualate-induced calcium mobilization at 0.3 nM treated 10 mins prior to agonist application by fluorescence analysis. It counts as functional, cell-based.
Target sequence in this assay (P41594 21-1212 limits assumed): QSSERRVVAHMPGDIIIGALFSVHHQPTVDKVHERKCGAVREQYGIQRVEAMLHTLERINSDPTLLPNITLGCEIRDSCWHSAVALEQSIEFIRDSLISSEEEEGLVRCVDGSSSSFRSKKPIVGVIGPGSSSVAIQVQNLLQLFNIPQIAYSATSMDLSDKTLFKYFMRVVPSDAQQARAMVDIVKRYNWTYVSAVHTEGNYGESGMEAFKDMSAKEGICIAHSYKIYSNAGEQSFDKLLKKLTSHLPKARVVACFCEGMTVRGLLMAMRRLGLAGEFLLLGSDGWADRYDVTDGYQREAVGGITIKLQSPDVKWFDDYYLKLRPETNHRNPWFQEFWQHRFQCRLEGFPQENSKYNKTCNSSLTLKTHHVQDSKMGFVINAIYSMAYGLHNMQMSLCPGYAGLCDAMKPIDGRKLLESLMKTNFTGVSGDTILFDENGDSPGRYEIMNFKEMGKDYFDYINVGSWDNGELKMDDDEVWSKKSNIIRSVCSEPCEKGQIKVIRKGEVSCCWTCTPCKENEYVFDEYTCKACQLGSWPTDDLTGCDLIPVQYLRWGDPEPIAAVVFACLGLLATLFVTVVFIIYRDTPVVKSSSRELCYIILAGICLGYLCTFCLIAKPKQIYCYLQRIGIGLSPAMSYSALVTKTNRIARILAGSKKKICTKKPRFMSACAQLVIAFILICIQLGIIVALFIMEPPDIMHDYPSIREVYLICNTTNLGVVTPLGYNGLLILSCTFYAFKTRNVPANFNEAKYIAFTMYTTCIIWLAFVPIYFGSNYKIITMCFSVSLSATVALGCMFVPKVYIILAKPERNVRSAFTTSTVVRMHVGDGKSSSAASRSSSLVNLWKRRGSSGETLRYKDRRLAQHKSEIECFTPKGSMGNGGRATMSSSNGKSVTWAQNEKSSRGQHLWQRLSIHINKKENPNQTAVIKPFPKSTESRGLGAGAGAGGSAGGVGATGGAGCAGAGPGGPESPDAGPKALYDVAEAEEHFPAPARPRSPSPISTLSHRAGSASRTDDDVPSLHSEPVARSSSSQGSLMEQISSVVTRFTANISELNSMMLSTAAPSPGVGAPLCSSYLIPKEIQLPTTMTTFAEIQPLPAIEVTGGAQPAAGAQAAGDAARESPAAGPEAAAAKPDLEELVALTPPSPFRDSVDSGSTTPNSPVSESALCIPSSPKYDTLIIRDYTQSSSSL

The structures appear in SMILES notation. pIC50, pKi: −log10 of the molar value.

Chain of Metabotropic glutamate receptor 5 (Rattus norvegicus, UniProt P31424) (P31424 whole entry): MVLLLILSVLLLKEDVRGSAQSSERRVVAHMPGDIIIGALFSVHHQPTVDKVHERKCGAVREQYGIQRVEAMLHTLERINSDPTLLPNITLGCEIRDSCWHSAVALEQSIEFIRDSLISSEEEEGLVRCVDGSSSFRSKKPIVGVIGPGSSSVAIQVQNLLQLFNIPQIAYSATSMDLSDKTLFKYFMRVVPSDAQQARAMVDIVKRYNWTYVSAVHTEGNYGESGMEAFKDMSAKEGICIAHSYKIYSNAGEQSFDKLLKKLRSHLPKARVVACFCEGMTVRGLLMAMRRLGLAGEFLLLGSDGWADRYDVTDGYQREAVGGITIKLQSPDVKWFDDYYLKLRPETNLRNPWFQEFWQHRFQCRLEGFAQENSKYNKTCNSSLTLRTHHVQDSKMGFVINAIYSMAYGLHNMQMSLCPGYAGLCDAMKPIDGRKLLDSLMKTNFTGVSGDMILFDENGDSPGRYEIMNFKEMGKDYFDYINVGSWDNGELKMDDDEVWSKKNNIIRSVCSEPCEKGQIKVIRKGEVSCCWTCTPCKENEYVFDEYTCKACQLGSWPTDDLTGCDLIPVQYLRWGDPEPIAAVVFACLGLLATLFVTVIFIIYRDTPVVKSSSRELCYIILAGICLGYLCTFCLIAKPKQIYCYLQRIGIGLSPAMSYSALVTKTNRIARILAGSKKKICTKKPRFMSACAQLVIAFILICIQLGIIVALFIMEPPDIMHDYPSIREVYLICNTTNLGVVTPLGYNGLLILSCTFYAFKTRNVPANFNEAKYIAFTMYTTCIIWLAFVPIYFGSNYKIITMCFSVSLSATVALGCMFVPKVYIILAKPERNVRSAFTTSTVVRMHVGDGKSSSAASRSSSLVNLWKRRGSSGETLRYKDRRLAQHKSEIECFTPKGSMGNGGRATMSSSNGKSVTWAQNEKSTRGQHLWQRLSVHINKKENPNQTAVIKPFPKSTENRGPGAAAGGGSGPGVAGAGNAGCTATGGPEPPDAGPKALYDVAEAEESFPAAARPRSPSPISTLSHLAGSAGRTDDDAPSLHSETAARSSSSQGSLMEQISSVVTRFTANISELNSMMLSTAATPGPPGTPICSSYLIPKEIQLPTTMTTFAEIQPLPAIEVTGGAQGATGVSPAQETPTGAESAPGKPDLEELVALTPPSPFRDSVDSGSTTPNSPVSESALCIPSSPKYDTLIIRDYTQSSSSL
T2 sequence (P23385 whole entry): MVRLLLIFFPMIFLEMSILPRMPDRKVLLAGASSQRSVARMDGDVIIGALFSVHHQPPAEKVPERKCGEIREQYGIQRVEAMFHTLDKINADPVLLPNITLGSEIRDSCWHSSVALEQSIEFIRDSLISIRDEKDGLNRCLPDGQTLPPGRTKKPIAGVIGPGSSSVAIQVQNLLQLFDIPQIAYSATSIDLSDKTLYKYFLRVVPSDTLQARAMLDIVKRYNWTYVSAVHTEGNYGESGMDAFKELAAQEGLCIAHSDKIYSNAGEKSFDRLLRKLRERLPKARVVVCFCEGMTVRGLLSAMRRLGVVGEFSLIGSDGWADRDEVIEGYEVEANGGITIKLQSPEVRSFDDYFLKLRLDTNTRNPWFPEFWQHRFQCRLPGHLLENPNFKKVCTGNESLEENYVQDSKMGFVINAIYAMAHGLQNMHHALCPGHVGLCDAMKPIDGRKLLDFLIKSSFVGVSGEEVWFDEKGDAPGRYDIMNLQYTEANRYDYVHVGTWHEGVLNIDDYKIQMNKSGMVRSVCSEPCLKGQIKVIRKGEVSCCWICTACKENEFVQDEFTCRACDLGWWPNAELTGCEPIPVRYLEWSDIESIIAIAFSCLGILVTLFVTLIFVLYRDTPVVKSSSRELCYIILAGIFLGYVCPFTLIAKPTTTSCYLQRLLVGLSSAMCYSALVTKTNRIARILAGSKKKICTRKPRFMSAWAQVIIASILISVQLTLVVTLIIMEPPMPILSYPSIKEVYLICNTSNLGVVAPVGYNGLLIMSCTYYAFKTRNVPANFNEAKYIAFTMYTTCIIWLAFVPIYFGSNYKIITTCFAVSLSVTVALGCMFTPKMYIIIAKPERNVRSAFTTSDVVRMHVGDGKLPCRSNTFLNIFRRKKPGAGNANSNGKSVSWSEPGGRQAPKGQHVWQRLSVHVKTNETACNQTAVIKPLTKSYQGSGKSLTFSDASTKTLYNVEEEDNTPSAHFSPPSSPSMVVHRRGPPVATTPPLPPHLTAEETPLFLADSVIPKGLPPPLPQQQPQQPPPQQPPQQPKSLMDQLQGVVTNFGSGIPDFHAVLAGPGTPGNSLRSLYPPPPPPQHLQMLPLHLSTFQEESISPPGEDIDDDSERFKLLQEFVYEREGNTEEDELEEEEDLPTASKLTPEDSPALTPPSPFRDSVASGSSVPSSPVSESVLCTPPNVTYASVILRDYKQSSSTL

As to `CC1(C)CN(c2ccc(C#CC=C3CCN(c4ncccc4[N+](=O)[O-])CC3)cc2)C1=O`, in experiment [1], the negative logarithm of the Ki (pKi) (usually −log10 of the Ki, conventionally taken in molar units) was below 6.00.
In the case of `Cc1cccc(C#CC=C2CCN(c3ncccc3[N+](=O)[O-])CC2)c1`, the pIC50 (as a rule, the negative decadic logarithm of the IC50, by convention in mol/L) is 6.26 in experiment [2] and 8.74 in experiment [4]. Moreover, the pKi is 7.73 in experiment [3], 9.52 in experiment [1] and 9.40 in experiment [5].
Regarding `O=C(c1ccc(-c2ccccc2)cc1)N1CCN(c2ncccc2[N+](=O)[O-])CC1`, the pKi in experiment [1] is below 5.00; in experiment [5], below 6.00.
For the molecule `Cc1cccc(C#C/C=C2/CCCN(c3nc(C)ccc3[N+](=O)[O-])C2)n1`, the pKi in experiment [3] is below 6.00; in experiment [1], 6.58.
In the case of `Cc1cccc(C#CC=C2CCN(c3ccccc3)CC2)n1`, the figures for the pKi in experiment [1] and in experiment [5] were 7.53 and 7.04, respectively. Further, the pIC50 in experiment [4] was 7.26.
For `O=C(c1cnc2ccccc2n1)N1CCN(c2ncccc2[N+](=O)[O-])CC1`, the figures for the pKi in experiment [1] and in experiment [5] were below 5.00 and below 6.00, respectively.
`Cc1nc(C#Cc2cccnc2)cs1` gave a pKi in experiment [3] below 5.00.
As for `O=[N+]([O-])c1cccnc1N1CCC(=CC#Cc2ccccn2)CC1`, the pIC50 in experiment [2] is 6.68; in experiment [4], 9.40. In addition, the pKi is 7.41 in experiment [3], 9.52 in experiment [1] and 10.00 in experiment [5].
Molecule `Cc1nc(C#Cc2ccc(-c3cccnc3)nc2)cs1` had a pKi in experiment [3] below 5.00.
Take `Cc1cccc(C#CC=C2CCN(c3ncccc3[N+](=O)[O-])CC2)n1`: the inhibition (as a rule, the share of the control response that was lost under treatment) in experiment [6] worked out at 50%. In addition, the values for the pIC50 in experiment [2] and in experiment [4] were 6.35 and 9.10, respectively. Also, the negative logarithm of the Ki (pKi) in experiment [3] is 6.73; in experiment [1] it was 9.30; in experiment [5], 10.52.
As to `O=C(C#Cc1ccccc1)N1CCN(c2ccccc2[N+](=O)[O-])CC1`, the values for the pKi in experiment [3], in experiment [1] and in experiment [5] were 7.16, 9.40 and 8.74, respectively.
With `Cc1ccc([N+](=O)[O-])c(N2CCC(=CC#Cc3ccc(C#N)cn3)CC2)n1`, the values for the pKi in experiment [3], in experiment [1] and in experiment [5] were 6.72, 9.52 and 9.40, respectively. The pIC50 in experiment [4] is 8.89.
Consider `O=[N+]([O-])c1cccnc1N1CCC(=CC#Cc2ccccc2)CC1`, for which the pIC50 is 7.41 in experiment [2] and 8.55 in experiment [4]. Moreover, the negative-log Ki (pKi) in experiment [3] is 8.32; in experiment [1] it was 9.40; in experiment [5], 9.22.
Take `N#Cc1cc(Cl)cc(C#CC=C2CCN(c3ncccc3[N+](=O)[O-])CC2)c1`: the pKi is below 6.00 in experiment [3] and 6.55 in experiment [1].
In the case of `O=[N+]([O-])c1cccnc1N1CCC(=CC#Cc2cccc(Cl)c2)CC1`, the pIC50 in experiment [2] is 5.87; in experiment [4], 8.42. Besides, the pKi in experiment [3] was 7.73; in experiment [1], 9.30; in experiment [5], 9.40.
In the case of `O=C(C#Cc1ccccc1)N1CCN(c2ncccc2[N+](=O)[O-])CC1`, the pIC50 in experiment [2] was 6.57; in experiment [4] it was 9.05. Besides, the figures for the pKi in experiment [3], in experiment [1] and in experiment [5] were 7.01, 9.30 and 9.22, respectively.
As to `O=[N+]([O-])c1cccnc1N1CCN(CC#Cc2ccccc2)CC1`, the results for the pKi in experiment [3], in experiment [1] and in experiment [5] were below 6.00, 7.22 and 6.93, respectively.
With `Cc1cccc(C#CC=C2CCN(c3ncc(-c4ccccc4)cc3C#N)CC2)n1`, the figures for the pKi in experiment [3], in experiment [1] and in experiment [5] were 6.35, 9.30 and 8.54, respectively. Besides, the pIC50 in experiment [4] was 8.01.
Regarding `CN1CC(=O)N=C1NC(=O)Nc1cccc(Cl)c1` [FENOBAM ANHYDROUS], the pKi is 6.79 in experiment [1] and 6.50 in experiment [5]. Also, in experiment [4], the negative logarithm of the IC50 (pIC50) is 7.44.
As for `Cc1cccc(C#Cc2ccccc2)n1`, the pKi in experiment [3] was below 5.00.
Consider `O=C(c1ccccc1-c1ccccc1)N1CCN(c2ncccc2[N+](=O)[O-])CC1`, for which the pKi in experiment [1] and in experiment [5] was below 5.00 each time.
Consider `Cc1ccc([N+](=O)[O-])c(N2CCN(C(=O)c3cccc(-c4ccccc4)c3)CC2)n1`, for which the pKi in experiment [1] and in experiment [5] was below 5.00 each time.
On to `C=Cc1ccc([N+](=O)[O-])c(N2CCN(C(=O)C#Cc3ccccc3)CC2)n1`, for which the pKi in experiment [3] was 7.27; in experiment [5], 8.89. Moreover, the pIC50 in experiment [4] is 7.38.
For `Cc1cccc(C#CC=C2CCN(c3ccccc3[N+](=O)[O-])CC2)n1`, the pIC50 in experiment [2] was 6.26; in experiment [4], 7.98. The pKi in experiment [3] is 7.15; in experiment [1], 9.52; in experiment [5], 9.70.
